Active and inactive are the calls of the source. No cut-off for these calls is given here.
Columns and labels:
HEK293 = test: Selectivity ratio of Ki for human A1 receptor expressed in HEK293 cell membranes to Ki for human A2A receptor expressed in HEK293 cell membranes; format: cell-based
Adenosine receptor A1 = target: T1, Adenosine receptor A1 (Homo sapiens, UniProt P30542); test: Displacement of [3H]DPCPX from human A1 receptor expressed in HEK293 cell membranes after 60 mins by scintillation counting
T1 sequence (P30542 whole entry): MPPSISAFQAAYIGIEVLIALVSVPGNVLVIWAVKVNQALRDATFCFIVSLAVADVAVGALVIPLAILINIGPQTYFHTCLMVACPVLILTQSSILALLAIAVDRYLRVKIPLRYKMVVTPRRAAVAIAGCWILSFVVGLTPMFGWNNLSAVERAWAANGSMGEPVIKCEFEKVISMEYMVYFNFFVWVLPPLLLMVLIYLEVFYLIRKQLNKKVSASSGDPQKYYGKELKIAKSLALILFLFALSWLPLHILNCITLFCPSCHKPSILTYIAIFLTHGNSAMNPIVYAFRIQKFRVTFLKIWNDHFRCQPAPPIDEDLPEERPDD

Adenosine receptor A2a = Adenosine receptor A2a (Homo sapiens, UniProt P29274); test: Displacement of [3H]ZM241385 from human A2A receptor expressed in HEK293 cell membranes after 60 mins by scintillation counting
Mus musculus [1] = test: Inhibition of haloperidol-induced catalepsy in Swiss albino mouse at 10 mg/kg, ip administered 30 mins prior haloperidol challenge measured after 120 mins; format: functional, organism-based; design: dose 10 mg/kg
Procedure, shortened: (§1)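 Adult male Swiss albino mice (4–6 weeks, 20–30 g), four per group. Compound given ip at 5–20 mg/kg, with 1% acacia in saline as vehicle control. […] Catalepsy scored over time up to 120 min. Mean ± SEM, n = 4, one-way ANOVA and Kruskal–Wallis test.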

Mus musculus [2] = test: Inhibition of haloperidol-induced catalepsy in Swiss albino mouse at 5 to 20 mg/kg, ip administered 30 mins prior haloperidol challenge measured after 120 mins; format: functional, organism-based; procedure, shortened: as §1

Sequence of Adenosine receptor A2a (P29274 whole entry): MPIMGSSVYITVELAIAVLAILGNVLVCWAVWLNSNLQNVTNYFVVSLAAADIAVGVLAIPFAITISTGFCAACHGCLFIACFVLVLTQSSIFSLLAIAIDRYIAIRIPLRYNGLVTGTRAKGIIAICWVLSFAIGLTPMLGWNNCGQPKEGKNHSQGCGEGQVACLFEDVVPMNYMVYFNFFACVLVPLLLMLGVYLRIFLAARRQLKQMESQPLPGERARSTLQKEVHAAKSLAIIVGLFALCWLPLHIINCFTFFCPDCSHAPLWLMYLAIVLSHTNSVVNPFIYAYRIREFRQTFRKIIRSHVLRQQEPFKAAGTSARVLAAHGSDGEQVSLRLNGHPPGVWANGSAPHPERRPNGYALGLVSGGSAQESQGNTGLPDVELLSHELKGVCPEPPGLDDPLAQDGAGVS

| Compound | Ki (Adenosine receptor A1) [nM] | Ki (Adenosine receptor A2a) [nM] | Ratio Ki (HEK293) | inhibition (Mus musculus [1]) | inhibition (Mus musculus [2]) |
| --- | --- | --- | --- | --- | --- |
| CCCCn1c(/N=C/c2ccc(Cl)cc2)c(C#N)sc1=S | – | – | 2570 | – | – |
| CCn1c(/N=C/c2ccc(F)cc2)c(C#N)sc1=S | 0.00059 | – | 5.3e-05 | – | – |
| Nc1nc2c(cnn2CCc2ccccc2)c2nc(-c3ccco3)nn12 | – | – | – | Active | Active |
| CCCn1c(/N=C/c2ccc(F)cc2)c(C#N)sc1=S | – | – | 3390 | – | – |
| N#Cc1sc(=S)n(-c2ccccc2)c1/N=C/c1ccc(Cl)cc1 | – | – | 2950 | – | – |
| CCCCn1c(/N=C/c2ccc(Br)cc2)c(C#N)sc1=S | – | – | 0.013 | – | – |
| N#Cc1sc(=S)n(-c2ccccc2)c1/N=C/c1ccc(Br)cc1 | – | – | – | Active | Active |
| CCCCn1c(/N=C/c2ccc(F)cc2)c(C#N)sc1=S | 16.7 | 0.027 | 619 | – | – |
| CCCn1c(/N=C/c2ccc(Cl)cc2)c(C#N)sc1=S | – | – | 0.042 | – | – |

The next lines start with results.

| Ki (Adenosine receptor A1) [nM] | Ki (Adenosine receptor A2a) [nM] | Compound | Ratio Ki (HEK293) | inhibition (Mus musculus [1]) | inhibition (Mus musculus [2]) |
| --- | --- | --- | --- | --- | --- |
| 0.00074 | – | CCn1c(/N=C/c2ccc(Br)cc2)c(C#N)sc1=S | 0.074 | – | – |
| 607 | 1.8 | CCCn1c(/N=C/c2ccc(Br)cc2)c(C#N)sc1=S | 337 | – | – |
| 19.8 | 1.44 | CCn1c(/N=C/c2ccc(Cl)cc2)c(C#N)sc1=S | 13.8 | – | – |
| 0.00063 | 0.0047 | N#Cc1sc(=S)n(-c2ccccc2)c1/N=C/c1ccc(F)cc1 | 0.13 | – | – |
| 889 | 2.64 | N#Cc1sc(=S)n(CCc2ccccc2)c1/N=C/c1ccc(F)cc1 | 337 | – | – |
| 0.25 | 0.067 | N#Cc1sc(=S)n(CCc2ccccc2)c1/N=C/c1ccc(Br)cc1 | 3.73 | – | – |
